Here are results for 1 compound from ChEMBL document CHEMBL4406863, “Effective Virtual Screening Strategy toward heme-containing proteins: Identification of novel IDO1 inhibitors” (Eur J Med Chem, 2019).

Activity calls are given as the source filed them. The calls are words filed in the database; no cut-off is given here. Some results are limits rather than exact numbers.

In data set [1] the target is Indoleamine 2,3-dioxygenase 1 (Mus musculus) (UniProt P28776). Put plainly: Reversal of IDO1-mediated immunosuppression in mouse CT26 co-cultured with T-cells assessed as ConA- stimulated differentiation of Treg cells at 0.3 uM measured after 48 hrs by FOXP3-APC based flow cytometry analysis (reference value: 11.4 %). In general terms: A flow cytometer gives signals particle by particle.
Sequence of Indoleamine 2,3-dioxygenase 1 (Mus musculus) (P28776 whole entry, looked up): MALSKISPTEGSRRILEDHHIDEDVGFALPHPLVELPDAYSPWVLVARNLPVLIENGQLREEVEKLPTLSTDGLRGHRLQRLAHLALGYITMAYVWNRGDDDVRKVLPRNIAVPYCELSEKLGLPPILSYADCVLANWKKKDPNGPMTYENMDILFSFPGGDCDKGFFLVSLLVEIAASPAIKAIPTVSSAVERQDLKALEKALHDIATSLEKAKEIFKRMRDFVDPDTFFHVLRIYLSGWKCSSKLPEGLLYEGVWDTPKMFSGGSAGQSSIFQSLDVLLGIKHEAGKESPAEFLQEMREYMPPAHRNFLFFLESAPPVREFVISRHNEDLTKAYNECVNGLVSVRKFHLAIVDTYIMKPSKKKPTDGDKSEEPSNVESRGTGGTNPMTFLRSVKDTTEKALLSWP

The subject of data set [2] is CT26. Put plainly: Antitumor activity against mouse CT26 cells xenografted in BALB/c mouse assessed as decrease in tumour weight at 50 mg/kg, po via gavage for 17 days by vernier caliper method relative to control. Conditions: 408 h. The format is functional.
The subject of a further data set is HeLa. Put plainly: Effect on IDO1 expression in IFN-gamma-stimulated human HeLa cells at 3 times IDO1 IC50 for 24 hrs by western blot analysis. Format: functional, cell-based. Put shortly:
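HeLa cells (2 × 10^5/well) exposed to human IFN-γ 100 ng/mL with or without compound for 24 h. Lysis in 50 mM Tris-HCl pH 8.0 with detergents and protease inhibitors, then 10% SDS-PAGE and PVDF transfer. Membrane blocked with 5% milk and probed with anti-IDO antibody and HRP secondary; band intensity quantified.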

Data set [3] relates to Mus musculus. Put plainly: Induction of apoptosis in BALB/c mouse xenografted with CT26 cells assessed as cell shrinkage at 50 mg/kg via oral gavage for 17 days by H&E staining based analysis. Format: functional, organism-based. Put shortly:
(§1)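 Tumor tissue from the 17-day CT26/BALB/c gavage study stained with hematoxylin and eosin. Nuclei, cytoplasm and cell morphology assessed by microscopy.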

Data set [4] addresses Indoleamine 2,3-dioxygenase 1 (Mus musculus) (UniProt P28776). Put plainly: Reversal of IDO1-mediated immunosuppression in mouse CT26 co-cultured with T-cells assessed as increase in IFN-gamma production measured after 48 hrs by ELISA relative to control. Put shortly:
(§2)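 CT26 cells (1 × 10^5/well) exposed to compound ([…]) in medium with […] for 48 h. BALB/c splenic T cells resuspended in a 1:1 mix of this supernatant and RPMI/10% FBS with […] for 48 h. IFN-γ measured by ELISA; proliferation by MTT (1 mg/mL, 4 h, 37 °C, DMSO, 570 nm). Three replicate wells, mean ± SEM.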
In general terms: In an ELISA, binding on a coated surface is turned into a signal by an enzyme label.

For data set [5], the system named is Mus musculus. Put plainly: Decrease in FOXP3-postive T cells in BALB/c mouse xenografted with CT26 cells at 50 mg/kg via oral gavage for 17 day by immunohistochemical analysis. The format is functional, organism-based. In short, it runs like this:
(§3)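 Paraffin sections of CT26 tumors from the 17-day BALB/c study. Sections deparaffinized, rehydrated and treated with 2% H2O2. Blocked with 3% goat serum, then incubated 2 h at room temperature with the specific primary antibody. Detection with streptavidin-HRP for 40 min and DAB, hematoxylin counterstain, microscopic imaging.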

Data set [6] has as its system Mus musculus. Put plainly: Increase in Granzyme B expression in BALB/c mouse xenografted with CT26 cells at 50 mg/kg via oral gavage for 17 day by immunohistochemical analysis. The format is functional, organism-based. Put shortly:
as §3

The subject of data set [7] is Mus musculus. In words: Induction of apoptosis in BALB/c mouse xenografted with CT26 cells assessed as decrease in PCNA expression at 50 mg/kg via oral gavage for 17 days by immunohistochemistry analysis. Format: functional, organism-based. Put shortly: as §3
Data set [8] concerns the target Indoleamine 2,3-dioxygenase 1 (Mus musculus) (UniProt P28776). In words: Reversal of IDO1-mediated immunosuppression in mouse CT26 co-cultured with T-cells assessed as increase in T cell proliferation measured after 48 hrs by MTT assay. Put shortly:
as §2
For orientation: Formazan colour is commonly taken as a measure of viable cells.

For data set [9], the target named is Tryptophan 2,3-dioxygenase (Homo sapiens) (UniProt P48775). Put plainly: Inhibition of IFN-gamma-induced human TDO2 transfected in HeLa cells at 10 times IDO1 IC50 concentration using L-tryptophan as substrate incubated for 24 hrs relative to control. Format: cell-based. In short, it runs like this: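 HeLa cells transfected for 24 h with a human TDO2 plasmid, then reseeded at 5 × 10^3/well. After 6 h, IFN-γ and compounds added in medium with […] for 24 h. Supernatant treated with 6.1 N TCA at 50 °C for 30 min and centrifuged; kynurenine read with p-dimethylaminobenzaldehyde at 480 nm.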
Sequence of Tryptophan 2,3-dioxygenase (Homo sapiens) (P48775 whole entry, looked up): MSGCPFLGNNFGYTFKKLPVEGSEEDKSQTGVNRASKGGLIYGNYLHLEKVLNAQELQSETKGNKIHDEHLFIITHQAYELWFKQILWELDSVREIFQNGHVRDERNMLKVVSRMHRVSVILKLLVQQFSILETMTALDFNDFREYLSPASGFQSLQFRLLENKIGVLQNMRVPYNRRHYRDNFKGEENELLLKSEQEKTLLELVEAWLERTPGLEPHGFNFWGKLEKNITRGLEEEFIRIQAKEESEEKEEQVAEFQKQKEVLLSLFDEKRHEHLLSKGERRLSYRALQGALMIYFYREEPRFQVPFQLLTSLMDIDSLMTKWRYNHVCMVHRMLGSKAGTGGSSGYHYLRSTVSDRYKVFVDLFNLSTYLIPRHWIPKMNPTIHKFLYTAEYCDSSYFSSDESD

Data set [10] relates to Mus musculus. In words: Induction of apoptosis in BALB/c mouse xenografted with CT26 cells assessed as nuclear chromatin condensation at 50 mg/kg via oral gavage for 17 days by H&E staining based analysis. The format is functional, organism-based. In short, it runs like this:
as §1

In data set [11] the test system is Mus musculus. In words: Induction of apoptosis in BALB/c mouse xenografted with CT26 cells at 50 mg/kg via oral gavage for 17 days by TUNEL assay. The format is functional, organism-based. In short, it runs like this:
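TUNEL staining of tumor sections from the 17-day CT26/BALB/c study. Apoptotic nuclei scored by fluorescence microscopy under a FITC filter (green).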

The subject of data set [12] is Mus musculus. Put plainly: Induction of apoptosis in BALB/c mouse xenografted with CT26 cells assessed as nuclear chromatin margination at 50 mg/kg via oral gavage for 17 days by H&E staining based analysis. Format: functional, organism-based. Put shortly:
as §1

In data set [13] the test system is CT26. In words: Antitumor activity against mouse CT26 cells xenografted in immunodeficient BALB/c nude mouse assessed as reduction in tumour growth at 50 mg/kg, po via gavage for 10 days by vernier caliper method. The format is functional, organism-based. Put shortly:
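BALB/c nude mice carrying subcutaneous CT26 tumors (1 × 10^6 cells, armpit). Randomized 3 days post-implant into vehicle or treatment groups (n = 6). Oral gavage given on days 1–10; 5-Fu served as reference. Tumor volume and body weight recorded, and tumors weighed after sacrifice.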

For data set [14], the system named is Mus musculus. In words: Increase in infiltrating CD8-positive T cells in BALB/c mouse xenografted with CT26 cells at 50 mg/kg via oral gavage for 17 day by immunohistochemical analysis. The format is functional, organism-based. In short, it runs like this: as §3
For data set [15], the system named is CT26. In words: Antitumor activity against mouse CT26 cells xenografted in BALB/c mouse assessed as decrease in tumour growth at 50 mg/kg, po via gavage for 17 days by vernier caliper method. The format is functional, organism-based.
In data set [16] the test system is Mus musculus. Put plainly: Increase in IFN-gamma expression in BALB/c mouse xenografted with CT26 cells at 50 mg/kg via oral gavage for 17 day by immunohistochemical analysis. Format: functional, organism-based. Put shortly:
as §3

Data set [17] can be described thus: Toxicity in BALB/c mouse xenografted with mouse CT26 cells assessed as effect on body weight at 50 mg/kg, po via gavage for 17 days and measured at day 17. Format: organism-based. Conditions: in vivo, 408 h.

As a reminder, the inhibition in vivo is the share of the control response that was lost under treatment. The term inhibition denotes how much of the control response was suppressed. In the case of `CCC(Nc1ccc(Cl)cc1C)C(=O)N/N=C/c1ccccc1` (stereo not drawn), the values for the Activity in data set [1] and in data set [17] were 5.9% and “Non-Toxic”, respectively. Further, the inhibition in vivo at 50 mg/kg with CT26 [2] stood at 36%. Moreover, the outcome in the data set on HeLa and with CT26 [13] was inactive. Moreover, the result (with Mus musculus [3]; in the data set with Mus musculus [5]; in the data set with Mus musculus [6]; with Mus musculus [7]; in data set [8]; in the data set with Mus musculus [10]) was Active. Besides, the result with Mus musculus [11], with Mus musculus [12], in the data set with Mus musculus [14] and with Mus musculus [16] was Active. For the same compound, the fold change (FC) in data set [4] was determined as 2. Further, the inhibition in data set [9] was < 20%. For the same compound, the inhibition result in the data set on CT26 [15] was “Active”.
